Consider 18 molecules from ChEMBL document CHEMBL4414680, “Identification of new potent A1 adenosine receptor antagonists using a multistage virtual screening approach” (Eur J Med Chem, 2020).

Experiment [1] addresses T1, Adenosine receptor A1 (Homo sapiens, UniProt P30542).
T1 sequence (P30542 whole entry): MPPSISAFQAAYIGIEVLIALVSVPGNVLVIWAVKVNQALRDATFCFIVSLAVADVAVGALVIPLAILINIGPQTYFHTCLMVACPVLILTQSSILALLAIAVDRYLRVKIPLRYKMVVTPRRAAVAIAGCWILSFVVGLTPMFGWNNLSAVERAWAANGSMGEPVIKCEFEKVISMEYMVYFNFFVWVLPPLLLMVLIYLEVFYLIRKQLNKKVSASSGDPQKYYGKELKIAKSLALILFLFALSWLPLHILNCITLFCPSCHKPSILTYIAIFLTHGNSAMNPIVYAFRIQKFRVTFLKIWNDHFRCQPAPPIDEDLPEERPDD
In words: Displacement of [3H]DPCPX from human A1AR expressed in CHO cells incubated for 50 mins by radioligand binding assay. The experiment is classed as cell-based.

The species named for a further experiment is Homo sapiens. In words: Selectivity index, ratio of Ki for human A1AR expressed in CHO cells to Ki for human A2AR expressed in CHO cells by radioligand binding assay. The experiment is classed as cell-based.
A further experiment addresses Adenosine receptor A2a (Homo sapiens, UniProt P29274). The experiment is described as follows: Displacement of [3H]ZM241385 from human A2AR expressed in CHO cells after 90 mins by radioligand binding assay. The experiment is classed as cell-based. A general note: In a radioligand displacement assay an active substance lowers the binding of a labelled ligand.
Experiment [2] deals with T1, Adenosine receptor A1. In words: Antagonist activity at human A1AR expressed in CHO-K1 cells assessed as reduction in NECA-induced inhibition of forskolin-stimulated cAMP accumulation incubated for 30 mins by fluorescence based assay. The class given is functional, cell-based. Put shortly: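 CHO-K1 cells stably expressing human A1AR, grown in F12K + 10% FBS + 800 µg/ml hygromycin B at 37 ℃/5% CO2, resuspended in HBSS with 0.1% BSA, 20 mM HEPES, 100 nM IBMX; 8000 cells/well. Ten 3-fold compound dilutions; forskolin (8 µM) plus NECA (40 nM) added, 30 min at 37 ℃. HTRF cAMP detection (Eu3+ cryptate anti-cAMP, d2-cAMP), 1 h room temperature, read at 665/615 nm.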
Background: Cyclic AMP is a second messenger, typically raised through Gs and lowered through Gi signalling.

Where only a bound is given, the exact number is not on record here.

Broadly, the Ki is a measure of affinity in units of concentration, obtained from inhibition or displacement. Read a high Ki as lower affinity. Broadly, the IC50 is the concentration that gives 50% inhibition.

Chain of Adenosine receptor A2a (P29274 whole entry): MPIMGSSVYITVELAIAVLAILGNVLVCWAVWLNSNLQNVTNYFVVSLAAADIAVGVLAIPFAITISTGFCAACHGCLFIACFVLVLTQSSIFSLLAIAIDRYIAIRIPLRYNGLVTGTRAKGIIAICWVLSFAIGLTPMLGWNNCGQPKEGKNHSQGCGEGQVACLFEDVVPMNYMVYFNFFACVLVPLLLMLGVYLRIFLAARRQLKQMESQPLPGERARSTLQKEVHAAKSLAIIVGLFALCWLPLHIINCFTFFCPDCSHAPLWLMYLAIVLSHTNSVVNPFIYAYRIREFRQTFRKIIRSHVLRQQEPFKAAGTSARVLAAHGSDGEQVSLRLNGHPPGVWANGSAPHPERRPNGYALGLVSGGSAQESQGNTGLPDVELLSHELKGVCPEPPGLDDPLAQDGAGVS

For `N#Cc1c(N)nc2c(c1-c1ccc3c(c1)OCO3)CCCC2`, the figures for the inhibition constant (Ki) at Adenosine receptor A1 [1] and at Adenosine receptor A2a were 0.0741 µM and greater than 100 µM, respectively. For the same molecule, the Ratio Ki in the experiment filed under Homo sapiens was less than 0.001. In addition, the IC50 at Adenosine receptor A1 [2] was 0.417 µM.

In the case of `O=c1[nH]c(N2CCCC2)nc2nccc(-c3ccc(Cl)cc3)c12`, the inhibition constant (Ki) on Adenosine receptor A1 [1] was 0.776 µM; at Adenosine receptor A2a, greater than 100 µM. In addition, in the experiment filed under Homo sapiens, the Ratio Ki was less than 0.01. In addition, at Adenosine receptor A1 [2], the IC50 is 1.48 µM.

With `CC(C)C(=O)Nc1nc2n(n1)C(c1ccccc1Cl)C=C(c1ccccc1)N2` (stereo unspecified), at Adenosine receptor A1 [1], the Ki is 32.4 µM.

The molecule `CCOC(=O)N1CCN(c2cc(NC3CCCCC3)c3c4c(onc24)-c2ccccc2C3=O)CC1` gave a Ki on Adenosine receptor A1 [1] of 19.5 µM.

Regarding `C=CCn1c(SCc2ccccn2)nc2c([nH]c3ccccc32)c1=O`, the Ki at Adenosine receptor A1 [1] is 0.708 µM; on Adenosine receptor A2a, greater than 100 µM. Besides, the Ratio Ki in the experiment listed under Homo sapiens is less than 0.01. Further, the half-maximal inhibitory concentration (IC50) on Adenosine receptor A1 [2] was 1.26 µM.

In the case of `Cc1cc(=O)n2c(n1)NC(Nc1cccc(C)c1C)=NC2c1ccc(F)cc1` (stereo unspecified), the Ki on Adenosine receptor A1 [1] is 3.24 µM.

Consider `O=C(Cn1cc(-c2ccccc2)c2ncn(C3CC3)c(=O)c21)NCc1ccc(F)cc1`, for which the Ki on Adenosine receptor A1 [1] is 0.589 µM; on Adenosine receptor A2a, 36.3 µM. For the same molecule, the Ratio Ki in the experiment listed under Homo sapiens worked out at 0.016. Further, on Adenosine receptor A1 [2], the half-maximal inhibitory concentration (IC50) was 2.82 µM.

On Adenosine receptor A1 [1], `CC(C)CN1C(=O)/C(=C/c2c(NCCc3ccccc3)nc3ccccn3c2=O)SC1=S` had a Ki of 13.5 µM.

`COc1ccc(-c2cc(-c3cccc(Br)c3)c(C#N)c(N)n2)cc1`: the Ki is 0.209 µM on Adenosine receptor A1 [1] and 38 µM on Adenosine receptor A2a. In addition, the Ratio Ki in the experiment filed under Homo sapiens came to 0.006. In addition, the IC50 on Adenosine receptor A1 [2] is 1.86 µM.

Turning to `Cc1ccc(C2=CC(c3ccccc3Cl)n3nc(CCCO)nc3N2)cc1` (stereo unspecified), the Ki on Adenosine receptor A1 [1] was 18.6 µM.

Take `COc1ccc(/C=C/c2ccnc3nc(N4CCCCC4)[nH]c(=O)c23)cc1`: affinity at Adenosine receptor A1 [1] was put at a Ki of 3.02 µM.

`O=C1CC(C(=O)Nc2ccccc2)c2c(nc(SCc3ccccc3F)[nH]c2=O)N1` (stereo unspecified): the affinity on Adenosine receptor A1 [1] corresponds to a Ki of 7.24 µM.

`CCCN(CCC)c1c(-c2ccccc2)c2cc(Cl)ccc2[nH]c1=O`: the Ki at Adenosine receptor A1 [1] is 25.7 µM.

Regarding `Cc1ccc(C(=O)Nc2c(C(=O)NC3CCCC3)[nH]c3ccc(C)cc23)cc1`, the Ki is 0.513 µM on Adenosine receptor A1 [1] and greater than 100 µM at Adenosine receptor A2a. Also, the Ratio Ki in the experiment filed under Homo sapiens is less than 0.01. In addition, the IC50 at Adenosine receptor A1 [2] is 3.09 µM.

Turning to `CCC(C(=O)n1nc(-c2ccccc2)nc1N)c1ccccc1` (stereo unspecified), affinity on Adenosine receptor A1 [1] was put at a Ki of 10.7 µM.

`Oc1ccccc1Nc1nc(-c2ccccc2)c2cc(Cl)ccc2n1` gave an inhibition constant Ki on Adenosine receptor A1 [1] of 20 µM.

`Cc1cc(C)nc(Nc2nc(-c3ccccc3)c3ccc(Cl)cc3n2)n1` gave a Ki at Adenosine receptor A1 [1] of 6.92 µM.

At Adenosine receptor A1 [1], `COc1ccccc1CNC(=O)c1cc(Nc2ccccc2C)nc2ccccc12` showed a Ki of 1.12 µM.
